Assay results gathered from unrelated publications.
Lines come from different studies, so protocols differ.
Observed: cell growth or viability

SMILES | cell line | test | setting | endpoint | result
O=C(NCc1ccc(O)cc1)c1cn(Cc2ccc(F)cc2)c2ccc(Oc3ccccc3)cc2c1=O | MCF7 | MTT | 24 h | IC50 | > 500 µM
CC[C@H](C)[C@H](NC(=O)[C@H](CCCCN)NC(=O)[C@H](CCCCN)NC(=O)[C@H](CC(C)C)NC(=O)[C@H](CCCCN)NC(=O)[C@H](CCCCN)NC(=O)[C@H](Cc1ccccc1)NC(=O)[C@H](Cc1ccccc1)NC(=O)[C@H](CCCNC(=N)N)NC(=O)[C@H](CCCNC(=N)N)NC(=O)[C@@H](NC(=O)[C@H](CCCCN)NC(=O)[C@H](CCCNC(=N)N)NC(=O)[C@@H](NC(=O)[C@@H](N)Cc1ccc(O)cc1)[C@@H](C)CC)[C@@H](C)CC)C(=O)N[C@@H](CC(C)C)C(=O)N[C@@H](CCCCN)C(=O)N[C@@H](CCCCN)C(N)=O | SAOS-2 | resazurin |  | IC50 | > 20 µM
O=C(NCc1ccccc1)c1cn(Cc2ccc(C(F)(F)F)cc2)c2ccc(Oc3ccccc3)cc2c1=O | MCF7 | MTT | 24 h | IC50 | 9.4 µM
CC(C)C[C@@H](NC(=O)[C@H](C)NC(=O)CNC(=O)[C@@H](NC=O)C(C)C)C(=O)N[C@@H](C)C(=O)N[C@@H](C(=O)N[C@H](C(=O)N[C@@H](C(=O)N[C@@H](Cc1c[nH]c2ccccc12)C(=O)N[C@H](CC(C)C)C(=O)N[C@@H](Cc1cccc2[nH]ccc12)C(=O)N[C@H](CC(C)C)C(=O)N[C@@H](Cc1c[nH]c2ccccc12)C(=O)N[C@H](CC(C)C)C(=O)N[C@@H](Cc1c[nH]c2ccccc12)C(=O)NCCO)C(C)C)C(C)C)C(C)C | MCF7 | SRB | 48 h | GI50 | 0.0684 µM
O=C1CCP(=S)(c2ccccc2)CC1 | SW-620 | MTT | 72 h | IC50 | 6.3 µM
O=C(Nc1ccc(Cl)cc1)Nc1cccc(-c2cn(Cc3ccc(Br)cc3)nn2)c1 | MCF7 | CCK-8 | 50 µM, 72 h | viability | 86.8%
CC(C)C[C@@H](NC(=O)[C@H](C)NC(=O)CNC(=O)[C@@H](NC=O)C(C)C)C(=O)N[C@@H](C)C(=O)N[C@@H](C(=O)N[C@H](C(=O)N[C@@H](C(=O)N[C@@H](Cc1c[nH]c2ccccc12)C(=O)N[C@H](CC(C)C)C(=O)N[C@@H](Cc1ccc2[nH]ccc2c1)C(=O)N[C@H](CC(C)C)C(=O)N[C@@H](Cc1c[nH]c2ccccc12)C(=O)N[C@@H](C(=O)N[C@@H](Cc1c[nH]c2ccccc12)C(=O)NCCO)C(C)C)[C@H](C)O)C(C)C)C(C)C | MCF7 | SRB | 48 h | GI50 | 0.878 µM
O=C1CCP(c2ccccc2)CC1 | SW-620 | MTT | 72 h | IC50 | 73.7 µM
CC(C)C[C@@H](NC(=O)[C@H](C)NC(=O)CNC(=O)[C@@H](NC=O)C(C)C)C(=O)N[C@@H](C)C(=O)N[C@@H](C(=O)N[C@H](C(=O)N[C@@H](C(=O)N[C@@H](Cc1c[nH]c2ccccc12)C(=O)N[C@H](CC(C)C)C(=O)N[C@@H](Cc1cccc2cc[nH]c12)C(=O)N[C@H](CC(C)C)C(=O)N[C@@H](Cc1c[nH]c2ccccc12)C(=O)N[C@H](CC(C)C)C(=O)N[C@@H](Cc1c[nH]c2ccccc12)C(=O)NCCO)C(C)C)C(C)C)C(C)C | MCF7 | SRB | 48 h | GI50 | 0.0365 µM
N.N.[Cl][Pt][Cl] | MCF7 | MTT | 48 h | IC50 | 9.9 µM
